Measured values taken from ChEMBL document CHEMBL1146360, “Benzoic acid and pyridine derivatives as inhibitors of Trypanosoma cruzi trans-sialidase” (Bioorg Med Chem, 2007).

System: Trypanosoma cruzi
Settings: at 1 mM

Row | SMILES | inhibition [%]
1 | CC(=O)Nc1ccc(C(=O)O)nc1 | 22
2 | NC(N)=Nc1cc(C(=O)O)cc(CCO)c1N | 0
3 | CS(=O)(=O)Nc1c(CO)cc(C(=O)O)cc1N=C(N)N | 11
4 | CS(=O)(=O)Nc1c(/C=N/O)cc(C(=O)O)cc1N=C(N)N | 46
5 | N=C(N)Nc1cc(/C=N/O)cc(C(=O)O)c1 | 35
6 | CS(=O)(=O)Nc1ccc(C(=O)O)cc1C(O)CN (stereo unspecified) | 17
7 | CC(=O)Nc1c(CCO)cc(C(=O)O)cc1N=C(N)N | 0
8 | CC(=O)Nc1ccc(C(=O)O)cc1/C=N/O | 24
9 | CC(=O)Nc1ccc(C(=O)O)cc1CC(N)=O | 0
10 | C[S+]([O-])Nc1ccc(C(=O)O)cc1N=C(N)N (stereo unspecified) | 29

The remaining lines, values ahead:

Row | inhibition [%] | SMILES
11 | 14 | CC(=O)Nc1cnc(C(=O)O)cc1N
12 | 0 | CC(=O)Nc1ccc(C(=O)O)cc1CC(O)CO (stereo in doubt; 32)
13 | 0 | O=C(CN1CCOCC1)Nc1ccc(C(=O)O)cc1
14 | 0 | CC(=O)Nc1ccc(C(=O)O)cc1
15 | 16 | CC(=O)Nc1ccc(C(=O)O)cc1CCO
16 | 9 | NC(N)=Nc1cc(C(=O)O)ccc1NCc1ccccc1
17 | 25 | CS(=O)(=O)Nc1ccc(C(=O)O)nc1
18 | 17 | CC(=O)Nc1ccc(C(=O)O)cc1CC(O)CO (stereo in doubt; 31)
19 | 25 | CC(=O)Nc1ccc(C(=O)O)cc1CCN

System: Trypanosoma cruzi
Experiment: Apparent activation of Trypanosoma cruzi recombinant Trans-sialidase
Settings: concentration not given here
How it was run: (§1)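 Recombinant His-tagged TcTS was expressed in E. coli with IPTG induction at 18 °C, then purified by metal-affinity and anion-exchange chromatography. Enzyme (0.33 mg/mL stock) and inhibitor were preincubated 10 min at 25 °C in 20 mM Tris-HCl pH 7.5. The reaction was started with MuNANA (1 mM stock) and methylumbelliferone release read continuously for 10 min at 25 °C (ex 322/em 448 nm). Percentage activity is the mean of ≥3 independent runs. I50 was fitted as V=100%/{1+([I]/I50)^s}.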

Row | inhibition [%] | SMILES
20 | -19 | N=C(N)Nc1cc(CCN)cc(C(=O)O)c1

System: Trypanosoma cruzi
Experiment: Inhibition of Trypanosoma cruzi recombinant Trans-sialidase at 0.5 mM
Settings: not given
How it was run: as §1

Row | inhibition [%] | SMILES
21 | 54 | NC(N)=Nc1cc(C(=O)O)ccc1NC(=O)Cc1ccccc1

System: Trypanosoma cruzi
Experiment: Inhibition of Trypanosoma cruzi recombinant Trans-sialidase at 0.4 mM
Settings: not given
How it was run: as §1

Row | inhibition [%] | SMILES
22 | 43 | NC(N)=Nc1cc(C(=O)O)ccc1SCc1ccccc1

Target: not listed separately
Experiment: Inhibition of Trypanosoma cruzi recombinant Trans-sialidase
Settings: read-out: I50
How it was run: as §1

Row | SMILES | IC50 [µM]
23 | Nc1cc(C(=O)O)ccc1NCc1cccnc1 | 740
24 | CC(=O)Nc1ccc(C(=O)O)nc1N | 440
25 | CNC(=O)c1ccc(C(=O)O)cc1NC(=N)N | 760
26 | NCC(=O)Nc1cc(C(=O)O)ccc1SCc1ccccc1 | 1000
27 | CC(=S)Nc1ccc(C(=O)O)nc1 | 540

The remaining lines, values ahead:

Row | IC50 [µM] | SMILES
28 | 1200 | Nc1cc(C(=O)O)ccc1NC(=O)Cc1ccccc1
29 | 580 | CC(=O)Nc1cc(C(=O)O)ccc1N1CCOCC1
30 | 700 | Nc1cc(C(=O)O)ccc1SCc1ccccc1
31 | 540 | CC(=O)Nc1ccc(C(=O)O)cc1CO
